Assay results as given in ChEMBL document CHEMBL2401663, “(Biphenyl-4-yl)methylammonium chlorides: potent anticonvulsants that modulate Na+ currents” (J Med Chem, 2013).

Assays:
[1] = Toxicity in ip dosed albino CF1 mouse after 0.25 to 4 hrs by rotorod test; type: organism-based; conditions: in vivo
[2] = tested on: Rattus norvegicus; assay: Anticonvulsant activity against ip dosed albino Sprague-Dawley rat after 0.25 to 4 hrs by maximal electroshock seizure test; type: functional
How it was run: (§1)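 Male albino Sprague-Dawley rats dosed ip or orally under the NIH Anticonvulsant Screening Program, tested by maximal electroshock seizure.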

[3] = Toxicity in po dosed albino Sprague-Dawley rat assessed as behavioral toxicity after 0.25 to 4 hrs; type: organism-based; conditions: in vivo
How it was run: (§2)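 Male albino Sprague-Dawley rats dosed ip or orally, scored for behavioral toxicity (neurological impairment). TD50 is in mg/kg, taken at the time of peak effect.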

[4] = tested on: Mus musculus; assay: Anticonvulsant activity against ip dosed albino CF1 mouse after 0.25 to 4 hrs by maximal electroshock seizure test; type: functional
[5] = Toxicity in ip dosed albino Sprague-Dawley rat assessed as behavioral toxicity after 0.25 to 4 hrs; type: organism-based; conditions: in vivo; how it was run: as §2
[6] = tested on: Mus musculus; assay: Anticonvulsant activity against ip dosed albino CF1 mouse after 1 to 4 hrs by 6 Hz psychomotor seizure test; type: functional
[7] = tested on: Mus musculus; assay: Anticonvulsant activity against ip dosed albino CF1 mouse after 0.25 to 4 hrs by subcutaneous pentylenetetrazol test; type: functional
[8] = tested on: Rattus norvegicus; assay: Anticonvulsant activity against po dosed albino Sprague-Dawley rat after 0.25 to 4 hrs by maximal electroshock seizure test; type: functional; how it was run: as §1
[9] = tested on: Mus musculus; assay: Anticonvulsant activity against ip dosed albino CF1 mouse after 0.25 to 0.5 hrs by maximal electroshock seizure test; type: functional
[10] = tested on: Mus musculus; assay: Anticonvulsant activity against ip dosed albino CF1 mouse after 0.5 to 4 hrs by subcutaneous pentylenetetrazol test; type: functional
[11] = tested on: Mus musculus; assay: Anticonvulsant activity against ip dosed albino CF1 mouse after 0.5 to 1 hr by 6 Hz psychomotor seizure test; type: functional
[12] = tested on: Mus musculus; assay: Anticonvulsant activity against ip dosed albino CF1 mouse after 1 hr by maximal electroshock seizure test; type: functional
[13] = tested on: Rattus norvegicus; assay: Anticonvulsant activity against po dosed albino Sprague-Dawley rat after 5 hrs by maximal electroshock seizure test; type: functional
How it was run: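 Male albino Sprague-Dawley rats given compound orally under the NIH Anticonvulsant Screening Program, then challenged by maximal electroshock.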

[14] = tested on: Rattus norvegicus; assay: Anticonvulsant activity against po dosed albino Sprague-Dawley rat […] by maximal electroshock seizure test; type: functional; how it was run: as §1
[15] = tested on: Mus musculus; assay: Anticonvulsant activity against ip dosed albino CF1 mouse after 0.5 to 2 hrs by 6 Hz psychomotor seizure test; type: functional
[16] = tested on: Mus musculus; assay: Toxicity in ip dosed albino CF1 mouse after 0.5 to 2 hrs by rotorod test; type: organism-based; conditions: in vivo
[17] = tested on: Mus musculus; assay: Anticonvulsant activity against ip dosed albino CF1 mouse after 0.5 hrs by maximal electroshock seizure test; type: functional
[18] = tested on: Mus musculus; assay: Anticonvulsant activity against ip dosed albino CF1 mouse after 0.5 to 4 hrs by 6 Hz psychomotor seizure test; type: functional
[19] = Toxicity in ip dosed albino Sprague-Dawley rat assessed as behavioral toxicity after 0.25 to 0.5 hrs; type: organism-based; conditions: in vivo; how it was run: as §2
[20] = tested on: Mus musculus; assay: Anticonvulsant activity against ip dosed albino CF1 mouse after 0.25 to 2 hrs by subcutaneous pentylenetetrazol test; type: functional
[21] = tested on: Mus musculus; assay: Anticonvulsant activity against ip dosed albino CF1 mouse after 0.25 to 1 hr by maximal electroshock seizure test; type: functional
[22] = tested on: Rattus norvegicus; assay: Anticonvulsant activity against ip dosed albino Sprague-Dawley rat after 0.25 to 0.5 hrs by maximal electroshock seizure test; type: functional; how it was run: as §1
[23] = tested on: Mus musculus; assay: Anticonvulsant activity against ip dosed albino CF1 mouse after 2 hrs by 6 Hz psychomotor seizure test; type: functional
[24] = tested on: Mus musculus; assay: Anticonvulsant activity against ip dosed albino CF1 mouse after 0.5 to 2 hrs by maximal electroshock seizure test; type: functional

## Cl.NCc1ccc(-c2ccc(Cl)cc2)cc1
[1]
  TD50: > 50 mg/kg
[2]
  ED50: > 30 mg/kg
[3]
  TD50: > 30 mg/kg
[4]
  ED50: > 50 mg/kg
[5]
  TD50: > 30 mg/kg
[6]
  ED50: < 100 mg/kg
[7]
  ED50: > 50 mg/kg
[8]
  ED50: > 30 mg/kg

## Cl.NCc1ccc(-c2ccccc2)cc1
[1]
  TD50: > 100 mg/kg
[2]
  ED50: > 30 mg/kg
[3]
  TD50: > 30 mg/kg
[9]
  ED50: 30 mg/kg
[5]
  TD50: > 30 mg/kg
[10]
  ED50: > 300 mg/kg
[11]
  ED50: 100 mg/kg
[8]
  ED50: > 30 mg/kg

## CCC1(c2ccccc2)C(=O)NC(=O)NC1=O [PHENOBARBITAL]
[12]
  ED50: 22 mg/kg
[13]
  ED50: 9.1 mg/kg

## O=C1NC(=O)C(c2ccccc2)(c2ccccc2)N1 [PHENYTOIN]
[14]
  ED50: 30 mg/kg

## COC(=O)c1cccc(-c2ccc(CN)cc2)c1.Cl
[15]
  ED50: > 300 mg/kg
[2]
  ED50: > 30 mg/kg
[16]
  TD50: 100 mg/kg
[3]
  TD50: > 30 mg/kg
[17]
  ED50: 100 mg/kg
[5]
  TD50: > 30 mg/kg
[8]
  ED50: > 30 mg/kg

## Cl.NCc1ccc(-c2cccc(Cl)c2)cc1
[18]
  ED50: < 100 mg/kg
[1]
  TD50: > 100 mg/kg
[3]
  TD50: > 30 mg/kg
[19]
  TD50: 65 mg/kg
[20]
  ED50: < 100 mg/kg
[21]
  ED50: < 100 mg/kg
[22]
  ED50: 65 mg/kg
[8]
  ED50: > 30 mg/kg

## Cl.NCc1ccc(-c2ccc(OC(F)(F)F)cc2)cc1
[1]
  TD50: > 50 mg/kg
[2]
  ED50: > 30 mg/kg
[3]
  TD50: > 30 mg/kg
[23]
  ED50: < 100 mg/kg
[5]
  TD50: > 30 mg/kg
[7]
  ED50: > 50 mg/kg
[8]
  ED50: > 30 mg/kg
[24]
  ED50: 50 mg/kg
